The target in assay [1] is T1, Acid ceramidase (Homo sapiens) (UniProt Q13510).
T1 sequence (whole entry): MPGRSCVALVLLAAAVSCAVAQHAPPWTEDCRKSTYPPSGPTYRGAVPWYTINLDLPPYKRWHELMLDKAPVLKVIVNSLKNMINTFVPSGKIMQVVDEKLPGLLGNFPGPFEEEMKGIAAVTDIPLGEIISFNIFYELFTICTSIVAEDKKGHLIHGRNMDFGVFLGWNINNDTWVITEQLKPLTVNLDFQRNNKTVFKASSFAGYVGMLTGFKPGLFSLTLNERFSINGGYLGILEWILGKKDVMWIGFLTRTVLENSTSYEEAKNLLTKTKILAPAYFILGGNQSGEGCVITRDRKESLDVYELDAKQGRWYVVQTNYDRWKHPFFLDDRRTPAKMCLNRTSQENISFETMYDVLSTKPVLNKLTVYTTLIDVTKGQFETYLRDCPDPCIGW
Nature of the assay: Inhibition of exogenous C6-ceramid-stimulated acid ceramidase in human PBMC assessed as ratio of C16-ceramide/lipid phosphate level at 10 uM preincubated for 30 mins followed by C6-ceramid stimulation measured after 4 hrs by HPLC method (reference value: 2.19). The assay is classed as cell-based. The procedure, abridged:
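Human macrophages from primary culture were preincubated 30 min with 10 µM compound. They were then stimulated 4 h with mmLDL (54 µg/mL), TNFalpha (3 ng/mL) or exogenous C6-ceramide (10 µM), or left unstimulated. Individual ceramide species (C16 and C24:1) were quantified in the cell lipid extracts.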

Assay [2] has as its system MONO-MAC-6. Nature of the assay: Upregulation of IL23A mRNA expression level in LPS-stimulated human MONO-MAC-6 cells at 5 uM preincubated for 30 mins followed by LPS stimulation measured after 6 hrs by qRT-PCR method (reference value: 7.18). It is filed as functional. In general terms: In qPCR the cycle at which signal appears reflects the starting amount.
The test system of assay [3] is MONO-MAC-6. The assay can be described thus: Upregulation of IFNA13 mRNA expression level in LPS-stimulated human MONO-MAC-6 cells preincubated for 30 mins followed by LPS stimulation measured after 1 hr by qRT-PCR analysis relative to control. The assay is classed as functional.
Assay [4] relates to MONO-MAC-6. Nature of the assay: Upregulation of CXCL3 mRNA expression level in LPS-stimulated human MONO-MAC-6 cells at 5 uM preincubated for 30 mins followed by LPS stimulation measured after 2 hrs by oligonucleotide array hybridization assay (reference value: 3.24). It is filed as functional.
Assay [5] has as its system MONO-MAC-6. Nature of the assay: Downregulation of IL-6 mRNA expression level in human MONO-MAC-6 cells at 5 uM incubated for 30 mins measured after 2 hrs by qRT-PCR method relative to control. It is filed as functional.
For assay [6], the system named is MONO-MAC-6. Nature of the assay: Downregulation of PTX3 mRNA expression level in LPS-stimulated human MONO-MAC-6 cells at 5 uM preincubated for 30 mins followed by LPS stimulation measured after 6 hrs by oligonucleotide array hybridization assay (reference value: 3.18). It is filed as functional. In short, it runs like this:
(§1)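 Total RNA was isolated, transcribed and labeled with DY-647 dye, then co-hybridized with DY-548-labeled cDNA from untreated cells on an inflammation oligonucleotide chip (780 gene probes). Differential expression >1.5 was taken as significant.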

Assay [7] relates to MONO-MAC-6. The assay can be described thus: Downregulation of CCL20 mRNA expression level in human MONO-MAC-6 cells at 5 uM incubated for 30 mins measured after 1 hr by oligonucleotide array hybridization assay relative to control. The assay is classed as functional. In short, it runs like this: as §1
For assay [8], the system named is MONO-MAC-6. Nature of the assay: Upregulation of TNFalpha mRNA expression level in LPS-stimulated human MONO-MAC-6 cells at 5 uM preincubated for 30 mins followed by LPS stimulation measured after 1 hr by qRT-PCR method (reference value: 1.08). It is filed as functional.
For assay [9], the system named is MONO-MAC-6. Nature of the assay: Downregulation of CCL20 mRNA expression level in human MONO-MAC-6 cells at 5 uM incubated for 30 mins measured after 4 hrs by oligonucleotide array hybridization assay relative to control. It is filed as functional. In short, it runs like this: as §1
Assay [10] concerns MONO-MAC-6. The assay can be described thus: Downregulation of IL23A mRNA expression level in human MONO-MAC-6 cells at 5 uM incubated for 30 mins measured after 6 hrs by qRT-PCR method relative to control. It is filed as functional.
In assay [11] the target is T1, Acid ceramidase (Homo sapiens). Nature of the assay: Inhibition of C2-dihydroceramide-stimulated acid ceramidase in human PBMC assessed as reduction in C16-ceramide level at 10 uM preincubated for 30 mins followed by C2-dihydroceramide stimulation measured after 4 hrs by HPLC method. It is filed as cell-based.
Assay [12] concerns MONO-MAC-6. Nature of the assay: Upregulation of CXCL3 mRNA expression level in human MONO-MAC-6 cells at 5 uM incubated for 30 mins measured after 2 hrs by oligonucleotide array hybridization assay relative to control. It is filed as functional.
For assay [13], the system named is MONO-MAC-6. Nature of the assay: Upregulation of PTX3 mRNA expression level in LPS-stimulated human MONO-MAC-6 cells at 5 uM preincubated for 30 mins followed by LPS stimulation measured after 2 hrs by oligonucleotide array hybridization assay (reference value: 1.56). It is filed as functional.
For assay [14], the system named is MONO-MAC-6. Nature of the assay: Downregulation of CCL20 mRNA expression level in human MONO-MAC-6 cells at 5 uM incubated for 30 mins measured after 6 hrs by oligonucleotide array hybridization assay relative to control. The assay is classed as functional. In short, it runs like this:
as §1

Assay [15] deals with MONO-MAC-6. Nature of the assay: Upregulation of PTGS2 mRNA expression level in LPS-stimulated human MONO-MAC-6 cells at 5 uM preincubated for 30 mins followed by LPS stimulation measured after 2 hrs by oligonucleotide array hybridization assay (reference value: 1.97). The assay is classed as functional.
Assay [16] relates to MONO-MAC-6. The assay can be described thus: Downregulation of TNFalpha mRNA expression level in human MONO-MAC-6 cells at 5 uM incubated for 30 mins measured after 4 hrs by qRT-PCR method relative to control. The assay is classed as functional.
Assay [17] concerns MONO-MAC-6. Nature of the assay: Upregulation of PTGS2 mRNA expression level in human MONO-MAC-6 cells at 5 uM incubated for 30 mins measured after 2 hrs by oligonucleotide array hybridization assay relative to control. The assay is classed as functional.
Assay [18] concerns MONO-MAC-6. The assay can be described thus: Downregulation of PTX3 mRNA expression level in human MONO-MAC-6 cells at 5 uM incubated for 30 mins measured after 4 hrs by oligonucleotide array hybridization assay relative to control. It is filed as functional. In short, it runs like this: as §1
The test system of assay [19] is MONO-MAC-6. Nature of the assay: Upregulation of CXCL2 mRNA expression level in human MONO-MAC-6 cells at 5 uM incubated for 30 mins measured after 2 hrs by oligonucleotide array hybridization assay relative to control. It is filed as functional.
For assay [20], the system named is MONO-MAC-6. The assay can be described thus: Upregulation of CCL4 mRNA expression level in LPS-stimulated human MONO-MAC-6 cells at 5 uM preincubated for 30 mins followed by LPS stimulation measured after 6 hrs by oligonucleotide array hybridization assay (reference value: 6.37). The assay is classed as functional.
The subject of assay [21] is MONO-MAC-6. Nature of the assay: Upregulation of IL-6 mRNA expression level in LPS-stimulated human MONO-MAC-6 cells at 5 uM preincubated for 30 mins followed by LPS stimulation measured after 4 hrs by qRT-PCR method (reference value: 76.46). It is filed as functional.
In assay [22] the test system is MONO-MAC-6. Nature of the assay: Downregulation of CCL4 mRNA expression level in human MONO-MAC-6 cells at 5 uM incubated for 30 mins measured after 2 hrs by oligonucleotide array hybridization assay relative to control. The assay is classed as functional. The procedure, abridged:
as §1

Assay [23] concerns MONO-MAC-6. Nature of the assay: Upregulation of CCL20 mRNA expression level in LPS-stimulated human MONO-MAC-6 cells at 5 uM preincubated for 30 mins followed by LPS stimulation measured after 4 hrs by oligonucleotide array hybridization assay (reference value: 10.69). The assay is classed as functional.
Assay [24] has as its system MONO-MAC-6. The assay can be described thus: Downregulation of IL-6 mRNA expression level in LPS-stimulated human MONO-MAC-6 cells at 5 uM preincubated for 30 mins followed by LPS stimulation measured after 6 hrs by qRT-PCR method (reference value: 5.09). It is filed as functional.

Structures are written as SMILES. Activity calls are given as the source filed them. No cut-off for these calls is given here.

Experimental findings from ChEMBL document CHEMBL4152184, “NB 06: From a simple lysosomotropic aSMase inhibitor to tools for elucidating the role of lysosomes in signaling apoptosis and LPS-induced inflammation” (Eur J Med Chem, 2018) are described below.

Regarding `COc1ccc(CCN(C)CCCn2c3ccccc3c3ccccc32)cc1`, the Ratio in [1] is 0.47. In addition, the “fold change (FC)” value in assay [2] was 1.1; in [3], 41.95; in assay [4] it was 2.34; in [5], 2.15; in assay [6], 1.05; in assay [7], 1.09. Moreover, the “fold change (FC)” value in assay [8] is recorded as 1.23; in assay [9], 1.4; in assay [10], 1.72; in assay [12], 1.25; in [13], 1.2; in assay [14] it was 5.68. Further, the “fold change (FC)” value in [15] was determined as 3.66; in assay [16], 2.86; in assay [17], 2.08; in [18], 1.93; in [19], 1.11; in [20], 1.16. For the same molecule, the “fold change (FC)” value in assay [21] was determined as 29.11; in [22] it was 1.05; in assay [23] it was 4.54; in [24], 1.1. In assay [11], the inhibition result was “inactive”.
